Measurements: ChEMBL document CHEMBL3227998, “Synthesis and pharmacological activity of 2,3,4,5,-tetrahydro-1,5-methano-1H-3-benzazepines” (J Med Chem, 1979)
Calls of active or inactive are those of the source. The rule behind the calls is not given here.

Key:
Mus musculus [1] = assay: Analgesic activity in sc dosed mouse by eddy's hot-plate method; format: functional
In short: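 Mice were given aqueous solutions of the oxalate salts subcutaneously. Antinociception was read by the Eddy hot-plate method, and analgesic potency was expressed as ED50 in mg/kg.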

[2] = (§1) Toxicity in sc dosed mouse; format: organism-based; settings: in vivo
Mus musculus [3] = assay: Inhibition of morphine-induced response in mouse at 3 mg/kg, sc by tail-flick antagonist assay; format: functional; design: scale not given: the % may be the effect or the level left; settings: route subcutaneous
Mus musculus [4] = assay: as §1; format: organism-based; settings: in vivo
Mus musculus [5] = assay: Inhibition of morphine-induced response in mouse at 0.3 mg/kg, sc by tail-flick antagonist assay; format: functional; design: scale not given: the % may be the effect or the level left; settings: route subcutaneous
Mus musculus [6] = assay: Inhibition of morphine-induced response in mouse at 1 mg/kg, sc by tail-flick antagonist assay; format: functional; design: scale not given: the % may be the effect or the level left; settings: route subcutaneous

Row | SMILES | ED50 (Mus musculus [1]) | Activity (Mus musculus [1]) | Activity (Mus musculus [4]) | also measured
1 | C=CCN1CC2CC(C1)c1ccccc12.O=C(O)C(=O)O | 15.6 mg/kg |  |  | LD50 [2]: 47 mg/kg; Activity (Mus musculus [3]): 56%
2 | O=C(O)C(=O)O.c1ccc(CCN2CC3CC(C2)c2ccccc23)cc1 |  | inactive | Non-toxic | 
3 | c1ccc2c(c1)C1CCNCC2C1 (stereo not drawn) | 4.9 mg/kg |  |  | 
4 | O=C(O)C(=O)O.c1ccc2c(c1)C1CC2CN(CC2CC2)C1 |  | inactive | Toxic | Activity (Mus musculus [5]): 58%
5 | CCCN1CC2CC(C1)c1ccccc12.O=C(O)C(=O)O |  | inactive | Toxic | Activity (Mus musculus [6]): 47%
6 | CC(C)=CCN1CC2CC(C1)c1ccccc12.O=C(O)C(=O)O |  | inactive | Toxic | 
7 | COc1ccc2c3c1O[C@H]1[C@@H](O)C=C[C@H]4[C@@H](C2)N(C)CC[C@@]341 [CODEINE] | 5.8 mg/kg |  |  | 
8 | CN1CC2CC(C1)c1ccccc12.O=C(O)C(=O)O |  | inactive | Toxic | 
9 | c1ccc2c(c1)CC1CC2CCN1 (stereo not drawn) | 10.2 mg/kg |  |  | 
